Results as given in ChEMBL document CHEMBL4177769, “Highly Selective and Potent Ectonucleotide Pyrophosphatase-1 (NPP1) Inhibitors Based on Uridine 5'-Pα,α-Dithiophosphate Analogues” (J Med Chem, 2018).
Activity calls are given as the source filed them. The rule behind the calls is not given here.

Tests used:
[1] = Drug metabolism at 2 mM at acidic pH after 5 days by 31P NMR method; type: physicochemical; conditions: read-out: Drug metabolism
[2] = molecular target: T1, Ectonucleotide pyrophosphatase/phosphodiesterase family member 1 (Homo sapiens) (UniProt P22413); experiment: Inhibition of human NPP1 at 100 uM using pNP-TMP as substrate preincubated for 3 mins followed by substrate addition measured after 15 mins relative to control
T1 sequence (whole entry): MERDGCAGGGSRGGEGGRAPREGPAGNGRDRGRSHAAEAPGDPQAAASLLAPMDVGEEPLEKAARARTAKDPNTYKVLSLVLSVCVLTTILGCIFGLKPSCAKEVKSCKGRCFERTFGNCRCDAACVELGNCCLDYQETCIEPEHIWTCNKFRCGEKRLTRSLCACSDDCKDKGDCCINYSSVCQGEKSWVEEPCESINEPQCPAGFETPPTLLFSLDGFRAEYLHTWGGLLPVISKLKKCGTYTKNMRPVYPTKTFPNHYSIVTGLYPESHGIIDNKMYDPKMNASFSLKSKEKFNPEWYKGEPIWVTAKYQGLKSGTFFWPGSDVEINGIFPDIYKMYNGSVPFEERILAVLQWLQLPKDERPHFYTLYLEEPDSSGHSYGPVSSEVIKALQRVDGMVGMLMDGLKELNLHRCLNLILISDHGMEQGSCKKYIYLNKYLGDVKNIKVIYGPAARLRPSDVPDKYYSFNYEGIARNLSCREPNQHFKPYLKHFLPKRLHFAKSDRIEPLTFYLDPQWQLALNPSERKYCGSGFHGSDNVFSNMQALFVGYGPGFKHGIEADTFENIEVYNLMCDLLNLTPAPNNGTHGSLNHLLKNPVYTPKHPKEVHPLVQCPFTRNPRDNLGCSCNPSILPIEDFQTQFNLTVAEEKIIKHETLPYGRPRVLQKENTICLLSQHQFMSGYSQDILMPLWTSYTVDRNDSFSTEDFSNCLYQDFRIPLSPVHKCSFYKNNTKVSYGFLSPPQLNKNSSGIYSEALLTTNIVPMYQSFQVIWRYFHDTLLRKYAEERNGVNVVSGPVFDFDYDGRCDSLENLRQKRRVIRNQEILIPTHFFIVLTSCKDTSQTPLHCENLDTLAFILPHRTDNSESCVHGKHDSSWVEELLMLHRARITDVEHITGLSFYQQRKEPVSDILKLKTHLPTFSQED
In short: (§1)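 Human NPP1 (4−5 μg) or NPP3 (12−14 μg) cell lysate in mM 1 CaCl2, 140 NaCl, 5 KCl, 50 Tris pH 8.5, 37 °C. Compound at 100 μM, 3 min preincubation, 100 μM pNP-TMP substrate. p-Nitrophenol read at 405 nm after 15 min. Blank with enzyme added at end subtracted. Activity without compound taken as 100%. At least two independent experiments in triplicate.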

[3] = molecular target: T2, Ectonucleoside triphosphate diphosphohydrolase 3 (Homo sapiens) (UniProt O75355); experiment: Inhibition of human NTPDase3 at 100 uM using ATP as substrate preincubated for 3 mins followed by substrate addition measured after 10 mins by malachite green reagent-based assay
T2 sequence (whole entry): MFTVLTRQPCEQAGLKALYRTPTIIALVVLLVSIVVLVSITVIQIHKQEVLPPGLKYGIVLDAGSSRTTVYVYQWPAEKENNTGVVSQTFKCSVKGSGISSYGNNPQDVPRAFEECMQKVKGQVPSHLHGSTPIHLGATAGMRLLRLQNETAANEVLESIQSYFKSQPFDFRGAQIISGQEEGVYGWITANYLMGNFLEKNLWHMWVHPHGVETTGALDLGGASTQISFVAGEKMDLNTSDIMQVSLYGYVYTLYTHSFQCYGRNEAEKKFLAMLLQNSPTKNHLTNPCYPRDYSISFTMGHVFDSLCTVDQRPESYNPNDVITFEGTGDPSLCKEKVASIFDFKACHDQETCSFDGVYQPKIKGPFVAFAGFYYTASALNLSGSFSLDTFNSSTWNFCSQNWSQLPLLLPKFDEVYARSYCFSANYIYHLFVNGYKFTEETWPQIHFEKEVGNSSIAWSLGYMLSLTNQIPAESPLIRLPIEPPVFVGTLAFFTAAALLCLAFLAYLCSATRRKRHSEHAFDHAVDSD
In short: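 Compound at 100 μM, 3 min preincubation, 100 μM ATP, 10 min. Stopped with malachite green; Pi read at 630 nm. Blank with enzyme added after stop subtracted. Activity with ATP alone taken as 100%.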

[4] = molecular target: T3, Ectonucleotide pyrophosphatase/phosphodiesterase family member 3 (Homo sapiens) (UniProt O14638); experiment: Inhibition of human NPP3 at 100 uM using pNP-TMP as substrate preincubated for 3 mins followed by substrate addition measured after 15 mins; in short: as §1
T3 sequence (whole entry): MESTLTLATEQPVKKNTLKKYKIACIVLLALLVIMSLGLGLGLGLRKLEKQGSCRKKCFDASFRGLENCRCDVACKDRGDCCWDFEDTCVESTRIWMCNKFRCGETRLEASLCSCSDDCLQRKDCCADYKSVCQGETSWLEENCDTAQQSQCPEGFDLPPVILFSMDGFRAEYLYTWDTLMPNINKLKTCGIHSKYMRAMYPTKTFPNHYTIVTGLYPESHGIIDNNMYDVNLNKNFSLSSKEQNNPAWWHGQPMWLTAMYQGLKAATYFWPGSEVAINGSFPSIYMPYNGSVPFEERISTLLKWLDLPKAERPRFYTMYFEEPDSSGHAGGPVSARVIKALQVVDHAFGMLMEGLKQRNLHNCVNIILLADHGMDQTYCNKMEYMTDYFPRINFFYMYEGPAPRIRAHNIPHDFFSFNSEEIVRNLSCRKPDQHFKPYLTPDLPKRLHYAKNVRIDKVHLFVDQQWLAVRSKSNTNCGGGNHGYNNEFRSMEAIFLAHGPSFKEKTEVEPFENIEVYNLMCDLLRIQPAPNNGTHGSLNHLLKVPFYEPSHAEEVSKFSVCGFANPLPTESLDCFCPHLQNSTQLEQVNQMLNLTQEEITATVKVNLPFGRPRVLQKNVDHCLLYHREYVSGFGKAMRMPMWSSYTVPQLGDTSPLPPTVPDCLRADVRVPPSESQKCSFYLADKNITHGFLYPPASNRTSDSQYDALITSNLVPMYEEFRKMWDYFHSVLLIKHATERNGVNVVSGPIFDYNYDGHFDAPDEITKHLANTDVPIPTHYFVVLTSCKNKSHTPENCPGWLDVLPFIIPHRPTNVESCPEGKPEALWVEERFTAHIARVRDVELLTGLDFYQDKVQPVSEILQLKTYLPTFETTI

[5] = molecular target: T1, Ectonucleotide pyrophosphatase/phosphodiesterase family member 1 (Homo sapiens); experiment: Inhibition of human NPP1 at 100 uM using ATP as substrate preincubated for 3 mins followed by substrate addition measured after 25 mins
In short: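 Human NPP1 cell lysate in mM 1 CaCl2, 140 NaCl, 5 KCl, 50 Tris pH 8.5, 37 °C. Compound at 100 μM, 3 min preincubation, 100 μM ATP substrate. Stopped after 25 min by heating 2 min at 95 °C. Pyrophosphate measured with a commercial kit.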

[6] = Drug metabolism at 2 mM at basic pH after 5 days by 31P NMR method; type: physicochemical; conditions: read-out: Drug metabolism
[7] = molecular target: P2Y purinoceptor 2 (Homo sapiens) (UniProt P41231); experiment: Agonist activity at recombinant human P2RY2 expressed in AD293 cells assessed as increase in intracellular calcium levels by Fluo-4/AM dye-based spectrofluorometer; type: functional, cell-based
In short: (§2)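 Human P2Y2, P2Y4 or P2Y6 receptor stably expressed in AD293 cells. Compound at 100 μM. Agonism read as change in intracellular calcium (Δ[Ca2+]i), with UDP or UTP as control.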

[8] = molecular target: P2Y purinoceptor 4 (Homo sapiens) (UniProt P51582); experiment: Agonist activity at recombinant human P2RY4 expressed in AD293 cells assessed as increase in intracellular calcium levels by Fluo-4/AM dye-based spectrofluorometer; type: functional, cell-based; in short: as §2
[9] = molecular target: P2Y purinoceptor 6 (Homo sapiens) (UniProt Q15077); experiment: Agonist activity at recombinant human P2RY6 expressed in AD293 cells assessed as increase in intracellular calcium levels by Fluo-4/AM dye-based spectrofluorometer; type: functional, cell-based; in short: as §2
[10] = molecular target: P2Y purinoceptor 6 (Homo sapiens) (UniProt Q15077); experiment: Agonist activity at recombinant human P2RY6 expressed in AD293 cells assessed as increase in intracellular IP1 levels; type: functional, cell-based
In short: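 Human P2Y6 receptor stably expressed in AD293 cells. Compound at 100 μM. Gq activation read as accumulation of inositol 1-phosphate (IP1).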

[11] = Stability of the compound assessed as air oxidation at room temperature at 1.8 mM after 3 weeks by 31P NMR method; type: physicochemical; conditions: 504 h, 1800 µM
[12] = Drug level treated with UTP 5'-O-Palpha,alpha-dithiophosphate-beta,gamma-methylene at 2 mM at pH 1.7 at room temperature after 25 days by 31P NMR method; type: physicochemical; conditions: pH 1.7, 600 h, 2000 µM
[13] = Drug level treated with UTP 5'-O-Palpha,alpha-dithiophosphate-beta,gamma-methylene at 2 mM at pH 11.7 at room temperature after 25 days by 31P NMR method; type: physicochemical; conditions: pH 11.7, 600 h, 2000 µM
[14] = Drug level treated with UTP 5'-O-Palpha,alpha-dithiophosphate at 2 mM at pH 11.7 at room temperature after 25 days by 31P NMR method; type: physicochemical; conditions: pH 11.7, 600 h, 2000 µM
[15] = Drug metabolism at 2 mM at pH 1.7 at room temperature after 20 days by 31P NMR method; type: physicochemical; conditions: read-out: Drug metabolism
[16] = Drug metabolism at 2 mM at pH 11.7 at room temperature after 20 days by 31P NMR method; type: physicochemical; conditions: read-out: Drug metabolism
[17] = Drug level treated with diuridine 5'-O-Palpha,alpha,5''-O-Palpha,alpha-tetrathiotetraphosphate at 2 mM at pD 12.6 at room temperature after 16 days by 31P NMR method; type: physicochemical; conditions: 384 h, 2000 µM
[18] = Half life of the compound at pH 7.4; type: physicochemical
[19] = Drug metabolism at 2 mM at pH 1.7 at room temperature after 28 days by 31P NMR method; type: physicochemical; conditions: read-out: Drug metabolism

Chain of P2Y purinoceptor 6 (Homo sapiens) (Q15077 whole entry): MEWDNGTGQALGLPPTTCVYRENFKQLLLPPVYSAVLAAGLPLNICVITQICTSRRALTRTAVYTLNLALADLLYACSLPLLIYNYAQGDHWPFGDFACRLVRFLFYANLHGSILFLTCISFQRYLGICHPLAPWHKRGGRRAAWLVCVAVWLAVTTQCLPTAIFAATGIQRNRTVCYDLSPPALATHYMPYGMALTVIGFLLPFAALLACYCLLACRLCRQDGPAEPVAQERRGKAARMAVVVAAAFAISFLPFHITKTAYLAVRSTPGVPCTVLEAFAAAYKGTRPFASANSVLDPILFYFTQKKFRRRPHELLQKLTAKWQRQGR
Chain of P2Y purinoceptor 4 (Homo sapiens) (P51582 whole entry): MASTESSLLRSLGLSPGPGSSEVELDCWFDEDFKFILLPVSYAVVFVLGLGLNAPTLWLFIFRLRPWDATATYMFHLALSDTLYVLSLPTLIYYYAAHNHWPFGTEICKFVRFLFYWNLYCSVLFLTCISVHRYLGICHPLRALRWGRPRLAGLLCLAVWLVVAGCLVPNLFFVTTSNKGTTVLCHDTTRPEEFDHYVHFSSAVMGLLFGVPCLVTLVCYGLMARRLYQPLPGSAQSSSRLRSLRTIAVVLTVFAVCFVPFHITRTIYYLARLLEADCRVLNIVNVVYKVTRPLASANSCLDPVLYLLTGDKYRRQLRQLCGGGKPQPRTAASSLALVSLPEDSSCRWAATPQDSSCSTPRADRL
Chain of P2Y purinoceptor 2 (Homo sapiens) (P41231 whole entry): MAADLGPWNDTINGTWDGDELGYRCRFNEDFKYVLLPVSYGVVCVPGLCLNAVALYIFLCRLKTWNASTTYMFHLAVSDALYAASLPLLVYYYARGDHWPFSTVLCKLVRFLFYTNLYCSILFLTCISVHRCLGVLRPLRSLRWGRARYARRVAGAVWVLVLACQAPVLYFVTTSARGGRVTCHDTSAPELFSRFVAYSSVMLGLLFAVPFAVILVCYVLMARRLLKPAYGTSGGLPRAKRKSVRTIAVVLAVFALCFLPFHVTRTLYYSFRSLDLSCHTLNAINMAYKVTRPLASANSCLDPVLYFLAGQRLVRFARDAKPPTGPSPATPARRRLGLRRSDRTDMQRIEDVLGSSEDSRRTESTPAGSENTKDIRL

For `O=c1ccn([C@@H]2O[C@H](COP(=S)(S)OP(=O)(O)OP(=O)(O)OP(=S)(S)OC[C@H]3O[C@@H](n4ccc(=O)[nH]c4=O)[C@H](O)[C@@H]3O)[C@@H](O)[C@H]2O)c(=O)[nH]1` (some centres undefined), the degraded at 120 h, 2000 µM [1] was 6%, the inhibition [2] was 80 to 100% and the inhibition [3] was 24%. For the same molecule, the inhibition [4] was 27%, the inhibition [5] was “Active” and the degraded at 120 h, 2000 µM [6] was 9%. The Activity [7] was “inactive”, the Activity [8] was “inactive” and the Activity [9] was “Active”. For the same molecule, the Activity [10] was “Active” and the Stability [11] was “Stable”.

In the case of `O=P(O)(O)CP(=O)(O)O` [MEDRONIC ACID], the Drug metabolism [12] is reported as “Metabolite_Detected” and the Drug metabolism [13] is reported as “Metabolite_Detected”.

For `O=c1ccn([C@@H]2O[C@H](COP(=O)(O)O)[C@@H](O)[C@H]2O)c(=O)[nH]1`, the Drug metabolism [14] was “Metabolite_Detected”.

`O=c1ccn([C@@H]2O[C@H](COP(=O)(O)OP(=O)(O)OP(=O)(O)O)[C@@H](O)[C@H]2O)c(=O)[nH]1` [URIDINE TRIPHOSPHATE] gave a degraded at 120 h, 2000 µM [1] of 5%, a degraded at 120 h, 2000 µM [6] of 8% and a degraded at 480 h, 2000 µM [15] of 11%. It also gave a degraded at 480 h, 2000 µM [16] of 10%.

With `OP(O)(=S)S` the Drug metabolism [14] was “Metabolite_Detected”, the Drug metabolism [17] was “Metabolite_Detected” and the Drug metabolism [13] was “Metabolite_Detected”.

In the case of `Nc1nc(SCc2ccccc2)nc2c1ncn2[C@@H]1O[C@H](COP(O)(=S)OP(=O)(O)OP(=O)(O)O)[C@@H](O)[C@H]1O` (some centres undefined), the degraded at 120 h, 2000 µM [1] is reported as 25% and the half-life [18] is reported as 11 days.

In the case of `O=c1ccn([C@@H]2O[C@H](COP(O)(=S)S)[C@@H](O)[C@H]2O)c(=O)[nH]1` (some centres undefined), the Drug metabolism [14] is reported as “Metabolite_Detected”, the Drug metabolism [17] is reported as “Metabolite_Detected” and the Drug metabolism [13] is reported as “Metabolite_Detected”.

For `O=c1ccn([C@@H]2O[C@H](COP(O)(=S)SCCS)[C@@H](O)[C@H]2O)c(=O)[nH]1` (some centres undefined), the Drug metabolism [14] was “Metabolite_Detected” and the Drug metabolism [13] was “Metabolite_Detected”.

In the case of `O=c1ccn([C@@H]2O[C@H](COP(=O)(O)OP(=O)(O)O)[C@@H](O)[C@H]2O)c(=O)[nH]1` [URIDINE_DIPHOSPHATE], the degraded at 672 h, 2000 µM [19] is reported as 7%.
